{"source": "ChEMBL document CHEMBL3227952", "about": "“Potential organ- or tumor-imaging agents. 18. Radioiodinated diamines and bisquaternaries” (J Med Chem, 1979)", "key": {"[1]": {"system": "Lung", "assay": "Drug uptake in Sprague-Dawley rat lung at 6.2 to 10.4 uCi, iv after 2 hrs by liquid scintillation counting", "type": "ADME, organism-based", "settings": "in vivo"}, "[2]": {"system": "Pancreas", "assay": "Drug uptake in Sprague-Dawley rat pancreas at 6.2 to 10.4 uCi, iv after 2 hrs by liquid scintillation counting", "type": "ADME, organism-based", "settings": "in vivo"}, "[3]": {"system": "Pituitary gland", "assay": "Drug uptake in Sprague-Dawley rat pituitary at 6.2 to 10.4 uCi, iv after 2 hrs by liquid scintillation counting", "type": "ADME, organism-based", "settings": "in vivo"}, "[4]": {"system": "Spleen", "assay": "Drug uptake in Sprague-Dawley rat spleen at 6.2 to 10.4 uCi, iv after 2 hrs by liquid scintillation counting", "type": "ADME, organism-based", "settings": "in vivo"}, "[5]": {"system": "Thyroid gland", "assay": "Drug uptake in Sprague-Dawley rat thyroid at 6.2 to 10.4 uCi, iv after 2 hrs by liquid scintillation counting", "type": "ADME, organism-based", "settings": "in vivo"}, "[6]": {"system": "Testes", "assay": "Drug uptake in Sprague-Dawley rat testes at 6.2 to 10.4 uCi, iv after 2 hrs by liquid scintillation counting", "type": "ADME, organism-based, Testis", "settings": "in vivo"}, "[7]": {"assay": "Drug uptake in Sprague-Dawley rat dorsolateral prostate at 6.2 to 10.4 uCi, iv after 2 hrs by liquid scintillation counting", "type": "ADME, organism-based, Prostate gland", "settings": "in vivo", "how_it_was_run": "(§1)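 Adult male rats (200–420 g) given radioiodinated agent, 6.5–7.0 μCi/mg, in 0.10–0.15 mL of 0.1 N HCl. Dosing was by tail vein under ether. Rats were killed by exsanguination, three at 0.5 h and five at 2 h. Organs were rinsed, blotted and weighed, with duplicate samples counted for radioactivity. Results are % administered dose/g, mean ± SEM.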"}, "[8]": {"assay": "Drug uptake in Sprague-Dawley rat ventral prostate at 6.2 to 10.4 uCi, iv after 2 hrs by liquid scintillation counting", "type": "ADME, organism-based, Prostate gland", "settings": "in vivo", "how_it_was_run": "(§2)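 Adult male Sprague-Dawley rats (200–420 g) with free access to food and water. Under ether anesthesia, each received 6.2–10.4 μCi (6.5–7.0 μCi/mg) of tracer in 0.10–0.15 mL of 0.1 N HCl vehicle, iv via the tail vein. Rats were killed by exsanguination at 0.5 h (3 rats) or 2 h (5 rats). Organs were rinsed, blotted and weighed; duplicate samples were counted. Results are % administered dose/g, mean ± SEM.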"}, "[9]": {"system": "Blood", "assay": "Drug uptake in Sprague-Dawley rat blood at 6.2 to 10.4 uCi, iv after 2 hrs by liquid scintillation counting", "type": "ADME, organism-based", "settings": "in vivo", "how_it_was_run": "as §1"}, "[10]": {"system": "Adrenal", "assay": "Drug uptake in Sprague-Dawley rat adrenal at 6.2 to 10.4 uCi, iv after 0.5 hrs by liquid scintillation counting", "type": "ADME, organism-based, Adrenal gland", "settings": "in vivo", "how_it_was_run": "as §1"}, "[11]": {"assay": "Drug uptake in Sprague-Dawley rat bone marrow at 6.2 to 10.4 uCi, iv after 0.5 hrs by liquid scintillation counting", "type": "ADME, organism-based", "settings": "in vivo", "how_it_was_run": "as §1"}, "[12]": {"system": "Brain", "assay": "Drug uptake in Sprague-Dawley rat brain at 6.2 to 10.4 uCi, iv after 0.5 hrs by liquid scintillation counting", "type": "ADME, organism-based", "settings": "in vivo", "how_it_was_run": "as §1"}, "[13]": {"assay": "Drug uptake in Sprague-Dawley rat diaphragm at 6.2 to 10.4 uCi, iv after 0.5 hrs by liquid scintillation counting", "type": "ADME, organism-based", "settings": "in vivo", "how_it_was_run": "as §1"}, "[14]": {"system": "Duodenum", "assay": "Drug uptake in Sprague-Dawley rat duodenum at 6.2 to 10.4 uCi, iv after 0.5 hrs by liquid scintillation counting", "type": "ADME, organism-based", "settings": "in vivo", "how_it_was_run": "as §1"}, "[15]": {"system": "Heart", "assay": "Drug uptake in Sprague-Dawley rat heart at 6.2 to 10.4 uCi, iv after 0.5 hrs by liquid scintillation counting", "type": "ADME, organism-based", "settings": "in vivo", "how_it_was_run": "as §1"}, "[16]": {"system": "Kidney", "assay": "Drug uptake in Sprague-Dawley rat kidney at 6.2 to 10.4 uCi, iv after 0.5 hrs by liquid scintillation counting", "type": "ADME, organism-based", "settings": "in vivo"}, "[17]": {"system": "Liver", "assay": "Drug uptake in Sprague-Dawley rat liver at 6.2 to 10.4 uCi, iv after 0.5 hrs by liquid scintillation counting", "type": "ADME, organism-based", "settings": "in vivo, in the assay text read “well-scintillation gamma counting” for “liquid scintillation counting”", "how_it_was_run": "(§3)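 Three rats were killed at 0.5 h and five at 2 h by exsanguination under ether. Organs were rinsed, blotted and weighed, duplicate samples gamma-counted (87% efficiency), expressed as % administered dose/g, mean ± SEM.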"}, "[18]": {"system": "Lung", "assay": "Drug uptake in Sprague-Dawley rat lung at 6.2 to 10.4 uCi, iv after 0.5 hrs by liquid scintillation counting", "type": "ADME, organism-based", "settings": "in vivo, in the assay text read “well-scintillation gamma counting” for “liquid scintillation counting”", "how_it_was_run": "as §3"}, "[19]": {"system": "Pancreas", "assay": "Drug uptake in Sprague-Dawley rat pancreas at 6.2 to 10.4 uCi, iv after 0.5 hrs by liquid scintillation counting", "type": "ADME, organism-based", "settings": "in vivo, in the assay text read “well-scintillation gamma counting” for “liquid scintillation counting”", "how_it_was_run": "as §3"}, "[20]": {"system": "Pituitary gland", "assay": "Drug uptake in Sprague-Dawley rat pituitary at 6.2 to 10.4 uCi, iv after 0.5 hrs by liquid scintillation counting", "type": "ADME, organism-based", "settings": "in vivo, in the assay text read “well-scintillation gamma counting” for “liquid scintillation counting”", "how_it_was_run": "as §3"}, "[21]": {"system": "Spleen", "assay": "Drug uptake in Sprague-Dawley rat spleen at 6.2 to 10.4 uCi, iv after 0.5 hrs by liquid scintillation counting", "type": "ADME, organism-based", "settings": "in vivo, in the assay text read “well-scintillation gamma counting” for “liquid scintillation counting”", "how_it_was_run": "as §3"}, "[22]": {"system": "Thyroid gland", "assay": "Drug uptake in Sprague-Dawley rat thyroid at 6.2 to 10.4 uCi, iv after 0.5 hrs by liquid scintillation counting", "type": "ADME, organism-based", "settings": "in vivo"}, "[23]": {"system": "Testes", "assay": "Drug uptake in Sprague-Dawley rat testes at 6.2 to 10.4 uCi, iv after 0.5 hrs by liquid scintillation counting", "type": "ADME, organism-based, Testis", "settings": "in vivo"}, "[24]": {"assay": "Drug uptake in Sprague-Dawley rat dorsolateral prostate at 6.2 to 10.4 uCi, iv after 0.5 hrs by liquid scintillation counting", "type": "ADME, organism-based, Prostate gland", "settings": "in vivo", "how_it_was_run": "as §1"}, "[25]": {"assay": "Drug uptake in Sprague-Dawley rat ventral prostate at 6.2 to 10.4 uCi, iv after 0.5 hrs by liquid scintillation counting", "type": "ADME, organism-based, Prostate gland", "settings": "in vivo", "how_it_was_run": "as §2"}, "[26]": {"system": "Blood", "assay": "Drug uptake in Sprague-Dawley rat blood at 6.2 to 10.4 uCi, iv after 0.5 hrs by liquid scintillation counting", "type": "ADME, organism-based", "settings": "in vivo", "how_it_was_run": "as §1"}, "[27]": {"system": "Adrenal", "assay": "Drug uptake in Sprague-Dawley rat adrenal at 6.2 to 10.4 uCi, iv after 2 hrs by liquid scintillation counting", "type": "ADME, organism-based, Adrenal gland", "settings": "in vivo", "how_it_was_run": "as §1"}, "[28]": {"assay": "Drug uptake in Sprague-Dawley rat bone marrow at 6.2 to 10.4 uCi, iv after 2 hrs by liquid scintillation counting", "type": "ADME, organism-based", "settings": "in vivo", "how_it_was_run": "as §1"}, "[29]": {"system": "Brain", "assay": "Drug uptake in Sprague-Dawley rat brain at 6.2 to 10.4 uCi, iv after 2 hrs by liquid scintillation counting", "type": "ADME, organism-based", "settings": "in vivo", "how_it_was_run": "as §1"}, "[30]": {"assay": "Drug uptake in Sprague-Dawley rat diaphragm at 6.2 to 10.4 uCi, iv after 2 hrs by liquid scintillation counting", "type": "ADME, organism-based", "settings": "in vivo", "how_it_was_run": "as §1"}, "[31]": {"system": "Duodenum", "assay": "Drug uptake in Sprague-Dawley rat duodenum at 6.2 to 10.4 uCi, iv after 2 hrs by liquid scintillation counting", "type": "ADME, organism-based", "settings": "in vivo", "how_it_was_run": "as §1"}, "[32]": {"system": "Heart", "assay": "Drug uptake in Sprague-Dawley rat heart at 6.2 to 10.4 uCi, iv after 2 hrs by liquid scintillation counting", "type": "ADME, organism-based", "settings": "in vivo, in the assay text read “well-scintillation gamma counting” for “liquid scintillation counting”", "how_it_was_run": "as §1"}, "[33]": {"system": "Kidney", "assay": "Drug uptake in Sprague-Dawley rat kidney at 6.2 to 10.4 uCi, iv after 2 hrs by liquid scintillation counting", "type": "ADME, organism-based", "settings": "in vivo, in the assay text read “well-scintillation gamma counting” for “liquid scintillation counting”", "how_it_was_run": "as §3"}, "[34]": {"system": "Liver", "assay": "Drug uptake in Sprague-Dawley rat liver at 6.2 to 10.4 uCi, iv after 2 hrs by liquid scintillation counting", "type": "ADME, organism-based", "settings": "in vivo, in the assay text read “well-scintillation gamma counting” for “liquid scintillation counting”", "how_it_was_run": "as §3"}}, "data": [{"smiles": "NCc1ccc(CN)c([125I])c1", "values": [{"measurement": "Drug uptake", "setting": "[1]", "value": 2.261, "unit": "% ID/g"}, {"measurement": "Drug uptake", "setting": "[2]", "value": 0.617, "unit": "% ID/g"}, {"measurement": "Drug uptake", "setting": "[3]", "value": 0.681, "unit": "% ID/g"}, {"measurement": "Drug uptake", "setting": "[4]", "value": 0.988, "unit": "% ID/g"}, {"measurement": "Drug uptake", "setting": "[5]", "value": 3.476, "unit": "% ID/g"}, {"measurement": "Drug uptake", "setting": "[6]", "value": 0.048, "unit": "% ID/g"}, {"measurement": "Drug uptake", "setting": "[7]", "value": 0.436, "unit": "% ID/g"}, {"measurement": "Drug uptake", "setting": "[8]", "value": 0.293, "unit": "% ID/g"}, {"measurement": "Drug uptake", "setting": "[9]", "value": 0.041, "unit": "% ID/g"}, {"measurement": "Drug uptake", "setting": "[10]", "value": 1.732, "unit": "% ID/g"}, {"measurement": "Drug uptake", "setting": "[11]", "value": 0.44, "unit": "% ID/g"}, {"measurement": "Drug uptake", "setting": "[12]", "value": 0.063, "unit": "% ID/g"}, {"measurement": "Drug uptake", "setting": "[13]", "value": 0.38, "unit": "% ID/g"}, {"measurement": "Drug uptake", "setting": "[14]", "value": 0.485, "unit": "% ID/g"}, {"measurement": "Drug uptake", "setting": "[15]", "value": 0.553, "unit": "% ID/g"}, {"measurement": "Drug uptake", "setting": "[16]", "value": 1.926, "unit": "% ID/g"}, {"measurement": "Drug uptake", "setting": "[17]", "value": 1.008, "unit": "% ID/g"}, {"measurement": "Drug uptake", "setting": "[18]", "value": 2.384, "unit": "% ID/g"}, {"measurement": "Drug uptake", "setting": "[19]", "value": 0.657, "unit": "% ID/g"}, {"measurement": "Drug uptake", "setting": "[20]", "value": 0.533, "unit": "% ID/g"}, {"measurement": "Drug uptake", "setting": "[21]", "value": 0.844, "unit": "% ID/g"}, {"measurement": "Drug uptake", "setting": "[22]", "value": 2.457, "unit": "% ID/g"}, {"measurement": "Drug uptake", "setting": "[23]", "value": 0.036, "unit": "% ID/g"}, {"measurement": "Drug uptake", "setting": "[24]", "value": 0.32, "unit": "% ID/g"}, {"measurement": "Drug uptake", "setting": "[25]", "value": 0.296, "unit": "% ID/g"}, {"measurement": "Drug uptake", "setting": "[26]", "value": 0.073, "unit": "% ID/g"}, {"measurement": "Drug uptake", "setting": "[27]", "value": 1.577, "unit": "% ID/g"}, {"measurement": "Drug uptake", "setting": "[28]", "value": 0.682, "unit": "% ID/g"}, {"measurement": "Drug uptake", "setting": "[29]", "value": 0.088, "unit": "% ID/g"}, {"measurement": "Drug uptake", "setting": "[30]", "value": 0.293, "unit": "% ID/g"}, {"measurement": "Drug uptake", "setting": "[31]", "value": 0.343, "unit": "% ID/g"}, {"measurement": "Drug uptake", "setting": "[32]", "value": 0.44, "unit": "% ID/g"}, {"measurement": "Drug uptake", "setting": "[33]", "value": 1.67, "unit": "% ID/g"}, {"measurement": "Drug uptake", "setting": "[34]", "value": 0.949, "unit": "% ID/g"}]}]}
